Legend:
Conditions in all cases: stereoisomer not certain
OR8K1 (Homo sapiens) = OR8K1 (Homo sapiens) (UniProt Q8NGG5)
How it was run: (§1)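 Whether a receptor–molecule pair is responsive (active) rests on the original authors' judgment that its measured signal was statistically different from baseline. Pairs without that judgment are non-responsive (inactive). Sources used varied assay methods, commonly transient luciferase assays in mammalian cell lines.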

OR8K3 (Homo sapiens) = OR8K3 (Homo sapiens) (UniProt Q8NH51)
OR8K3 (Homo sapiens), sequence (Q8NH51 whole entry): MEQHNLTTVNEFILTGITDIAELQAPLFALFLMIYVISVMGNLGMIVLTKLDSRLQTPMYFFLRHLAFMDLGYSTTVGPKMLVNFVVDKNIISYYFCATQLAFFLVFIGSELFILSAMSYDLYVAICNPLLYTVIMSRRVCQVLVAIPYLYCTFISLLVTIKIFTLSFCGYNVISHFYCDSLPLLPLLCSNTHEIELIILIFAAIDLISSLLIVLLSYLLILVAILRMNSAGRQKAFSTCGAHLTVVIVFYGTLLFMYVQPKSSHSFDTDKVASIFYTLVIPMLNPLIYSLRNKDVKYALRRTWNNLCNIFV
How it was run: as §1

OR8K5 (Homo sapiens) = OR8K5 (Homo sapiens) (UniProt Q8NH50)
OR8K5 (Homo sapiens), sequence (Q8NH50 whole entry): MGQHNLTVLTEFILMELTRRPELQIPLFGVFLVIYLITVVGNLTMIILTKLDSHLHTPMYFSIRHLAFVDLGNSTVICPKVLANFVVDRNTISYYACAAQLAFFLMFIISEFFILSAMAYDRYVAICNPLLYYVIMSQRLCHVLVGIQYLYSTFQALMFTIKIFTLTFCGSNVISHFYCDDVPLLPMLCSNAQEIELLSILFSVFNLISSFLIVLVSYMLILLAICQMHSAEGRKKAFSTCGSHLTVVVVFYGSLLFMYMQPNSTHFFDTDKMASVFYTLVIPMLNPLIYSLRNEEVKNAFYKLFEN
How it was run: as §1

OR8S1 (Homo sapiens) = OR8S1 (Homo sapiens) (UniProt Q8NH09)
OR8S1 (Homo sapiens), sequence (Q8NH09 whole entry): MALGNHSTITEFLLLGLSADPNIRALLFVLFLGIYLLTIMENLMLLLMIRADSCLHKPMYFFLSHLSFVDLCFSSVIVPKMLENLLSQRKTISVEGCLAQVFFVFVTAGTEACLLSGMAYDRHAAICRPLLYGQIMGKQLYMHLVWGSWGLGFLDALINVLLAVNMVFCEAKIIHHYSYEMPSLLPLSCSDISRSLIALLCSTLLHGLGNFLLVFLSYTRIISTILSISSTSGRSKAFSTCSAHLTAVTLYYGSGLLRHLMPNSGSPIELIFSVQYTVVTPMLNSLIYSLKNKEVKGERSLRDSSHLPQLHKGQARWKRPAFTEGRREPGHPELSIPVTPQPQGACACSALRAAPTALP
How it was run: as §1

OR8U1 (Homo sapiens) = OR8U1 (Homo sapiens) (UniProt Q8NH10)
OR8U1 (Homo sapiens), sequence (Q8NH10 whole entry): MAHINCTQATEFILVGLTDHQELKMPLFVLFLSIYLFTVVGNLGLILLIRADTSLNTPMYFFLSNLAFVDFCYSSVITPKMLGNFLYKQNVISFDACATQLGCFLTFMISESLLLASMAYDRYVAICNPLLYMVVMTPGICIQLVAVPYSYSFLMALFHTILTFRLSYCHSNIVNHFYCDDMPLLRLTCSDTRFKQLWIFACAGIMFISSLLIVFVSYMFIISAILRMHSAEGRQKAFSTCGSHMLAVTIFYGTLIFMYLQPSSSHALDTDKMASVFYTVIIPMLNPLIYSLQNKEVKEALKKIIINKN
How it was run: as §1

OR8U3 (Homo sapiens) = OR8U3 (Homo sapiens) (UniProt Q8NH85)
OR8U3 (Homo sapiens), sequence (Q8NH85 whole entry): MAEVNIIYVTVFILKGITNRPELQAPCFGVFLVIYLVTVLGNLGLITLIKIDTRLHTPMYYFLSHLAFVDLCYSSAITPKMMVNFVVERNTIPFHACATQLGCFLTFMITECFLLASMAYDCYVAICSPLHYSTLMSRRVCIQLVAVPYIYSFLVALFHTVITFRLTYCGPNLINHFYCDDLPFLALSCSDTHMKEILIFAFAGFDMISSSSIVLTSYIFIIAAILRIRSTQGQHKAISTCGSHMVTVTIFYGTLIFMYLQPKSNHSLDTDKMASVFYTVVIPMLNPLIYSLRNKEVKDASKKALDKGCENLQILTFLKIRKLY
How it was run: as §1

OR8U8 (Homo sapiens) = OR8U8 (Homo sapiens) (UniProt P0C7N1)
OR8U8 (Homo sapiens), sequence (P0C7N1 whole entry): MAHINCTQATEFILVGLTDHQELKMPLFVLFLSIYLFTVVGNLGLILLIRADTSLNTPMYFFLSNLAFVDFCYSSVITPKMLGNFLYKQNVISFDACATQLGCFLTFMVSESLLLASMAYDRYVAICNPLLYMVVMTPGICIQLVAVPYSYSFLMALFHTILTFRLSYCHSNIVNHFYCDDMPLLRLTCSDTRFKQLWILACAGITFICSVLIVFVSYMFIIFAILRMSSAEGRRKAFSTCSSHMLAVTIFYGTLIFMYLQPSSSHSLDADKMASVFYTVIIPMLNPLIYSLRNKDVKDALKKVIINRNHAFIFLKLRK
How it was run: as §1

OR8J3 E4V = test system: OR8J3 E4V
OR8J3 E4V, sequence (as listed by the source): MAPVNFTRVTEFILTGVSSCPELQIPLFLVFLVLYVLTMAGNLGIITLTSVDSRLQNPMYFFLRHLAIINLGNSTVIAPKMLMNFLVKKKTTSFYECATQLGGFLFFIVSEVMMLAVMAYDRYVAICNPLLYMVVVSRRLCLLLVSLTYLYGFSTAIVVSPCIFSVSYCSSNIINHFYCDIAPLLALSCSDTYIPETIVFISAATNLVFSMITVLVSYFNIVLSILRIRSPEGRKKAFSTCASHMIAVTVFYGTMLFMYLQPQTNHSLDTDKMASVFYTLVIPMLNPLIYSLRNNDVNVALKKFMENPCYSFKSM
How it was run: as §1

OR8U8 [1] = test system: OR8U8
How it was run: as §1
Target sequence in this assay (as listed by the source): as the sequence (P0C7N1 whole entry) above, with V109I, S112C counted along it

OR8U8 [2] = test system: OR8U8; remark: listed apart in the source
How it was run: as §1
Target sequence in this assay (as listed by the source): as the sequence (P0C7N1 whole entry) above, with H20R, V109I, R165C counted along it

Measured: odorant receptor agonist call;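 also: active if original authors judged signal statistically different from baseline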

OR8K1 (Homo sapiens), sequence (Q8NGG5 whole entry): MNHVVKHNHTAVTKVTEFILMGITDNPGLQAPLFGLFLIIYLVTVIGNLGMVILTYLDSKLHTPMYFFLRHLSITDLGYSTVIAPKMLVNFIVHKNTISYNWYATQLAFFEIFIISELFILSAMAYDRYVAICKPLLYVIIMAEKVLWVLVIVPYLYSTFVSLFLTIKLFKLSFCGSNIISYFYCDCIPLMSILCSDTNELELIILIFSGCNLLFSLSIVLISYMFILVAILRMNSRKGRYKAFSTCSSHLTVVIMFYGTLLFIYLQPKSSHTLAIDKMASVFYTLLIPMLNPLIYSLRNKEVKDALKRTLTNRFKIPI

Cc1c([N+](=O)[O-])c(C)c([N+](=O)[O-])c(C(C)(C)C)c1[N+](=O)[O-]
not listed: OR8J3 E4V | OR8U8 [1] | OR8U8 [2]
inactive: all other assays above

C=CCOC(=O)Cc1ccccc1
not listed: OR8U8 (Homo sapiens)
inactive: all other assays above

Source: the M2OR odorant receptor database
